# D1 allo mod: D1 dopamine receptor (human) allosteric modulation; 58,000 tested, 5.9% active; B-score at 10 µM; HEK293 D1, CRE-luciferase, dopamine EC30 potentiation; actives deviate in either direction; AID 641;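 active = luminescence count or its row- and column-corrected plate score outside the 99.7% band of the plate's sample wells, on either side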
# Target sequence (P21728 whole entry, looked up): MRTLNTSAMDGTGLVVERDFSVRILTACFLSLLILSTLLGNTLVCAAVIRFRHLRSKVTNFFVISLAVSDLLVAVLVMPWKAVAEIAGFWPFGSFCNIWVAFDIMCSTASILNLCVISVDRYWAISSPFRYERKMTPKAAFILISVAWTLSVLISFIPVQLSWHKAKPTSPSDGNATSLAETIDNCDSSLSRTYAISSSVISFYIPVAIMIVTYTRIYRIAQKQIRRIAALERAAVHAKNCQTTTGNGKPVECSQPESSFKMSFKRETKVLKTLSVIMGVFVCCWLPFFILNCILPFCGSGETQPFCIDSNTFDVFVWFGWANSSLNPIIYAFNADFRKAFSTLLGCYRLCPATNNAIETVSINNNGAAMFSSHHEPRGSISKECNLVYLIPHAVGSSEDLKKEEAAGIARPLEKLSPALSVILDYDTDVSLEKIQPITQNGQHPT
# Ecoli tolC: E. coli tolC mutant growth inhibition. E. coli BW25113 tolC mutant growth, OD615. growth inhibition, % at 10 µM (by protocol). 65,000 tested, 2.2% active;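 active = growth inhibition at or above a cutoff equal to the mean over every tested compound plus 3 SD, cut at about 60% in these data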;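 note: growth measured after 20 h incubation at 37 °C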
#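 Doses: one dose of 10 µM final / Material: E. coli BW25113 ΔtolC::kan, tolC deletion mutant strain / Buffer or medium: LB with kanamycin 50 µg/mL / Evaluation: percent growth inhibition / Detection: optical density read at 615 nm / Incubation: 37 °C, 20 h exposure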
# PostGolgi ctrl: inhibits growth of the yeast control strain. AID 738. inhibition, % at 10 µM. 98,000 tested, 5% active. efflux-deficient yeast background strain, growth absorbance A615, 16 h
# PostGolgi yeast: growth inhibition of a yeast mutant, post-Golgi transport screen; post-Golgi transport phenotypic cell assay; inhibition, % at 10 µM; 98,000 tested, 0.9% active; AID 739;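 note: yeast cells grown in 1536-well plates; yeast grown about 18 h at 30C before absorbance read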
# DAT uptake mod: human DAT dopamine uptake with cocaine, either direction; Q01959; LLC-PK1 hDAT cells, [14C]-dopamine uptake with cocaine IC80; actives deviate in either direction; 110,000 tested, 1.3% active; B-score at 10 µM;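 active = Z score or B-score, a plate-position-corrected score, falls beyond the plate's 99.7% confidence bounds, in either direction; inactive = both scores lie inside the 99.7% bounds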;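 note: scored against the spread of the other compound wells on the same plate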
# E coli WT exp: blocks growth of wild type E. coli BW25113. AID 710. OD600 absorbance. growth inhibition, % at 100 µM. 98,000 tested, 0.15% active;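 active = growth inhibition above about 50% at one test dose, limit read from the data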;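 note: growth measured after 20 h incubation at 37 °C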
# * = called active by the depositor; · = no result given. Only some compounds are listed: those with a hit (about 9.3% of all), similar ones and a draw of the others. Cut-off read from the data, not from the text of the source, unless noted: active = inhibition above about 30%; inactive = the rest.
SMILES,D1 allo mod,Ecoli tolC,PostGolgi ctrl,PostGolgi yeast,DAT uptake mod,E coli WT exp
O=C(Nc1ccccc1F)c1ccc2nc(N3C(=O)CCC3=O)sc2c1,·,·,44.0*,0.3,-1.74,-1.0
Cc1ccc(N2CCn3c2nc2c3c(=O)n(CCc3ccccc3)c(=O)n2C)cc1,-0.72,-9.5,·,·,·,·
CC(C)C(c1nnnn1C1CCCCC1)N1CCN(c2ncccn2)CC1 (configuration not stated),-0.606,0.0,82.5*,51.5*,0.541,8.0
CCOc1cc(-c2ccccc2)nc(N)n1,8.15*,0.8,-2.5,0.0,1.33,7.0
CCc1nn(CC(=O)NCCCN(CC)Cc2ccccc2)c(=O)c2cc3sccc3n12,-4.58*,5.9,9.0,18.7,1.46,4.0
CCC1Sc2ccccc2N(CC(=O)NCc2ccc3c(c2)OCO3)C1=O (configuration not stated),-2.63*,8.4,8.6,-1.6,0.361,5.0
COc1ccc2c(c1)c1nnc(SC)nc1n2C,2.92,4.7,86.8*,58.0*,0.0698,-3.0
Cc1ccccc1NC(=O)CN(C)S(=O)(=O)c1cccc2cccnc12,·,1.2,17.1,-9.4,0.154,1.0
Cc1ccsc1C(C(=O)NC1CCCCC1)N(C(=O)c1csnn1)C1CC1 (configuration not stated),-0.634,-7.4,-3.2,-2.0,0.531,5.0
O=C(CSc1nnc(C2CC2)n1Cc1ccccc1)N1CCN(S(=O)(=O)c2ccccc2)CC1,0.451,8.3,2.7,4.7,-7.41*,2.0
O=C(CSc1ncccn1)n1c2c(c3ccccc31)CCCC2,·,·,50.7*,-0.8,0.00033,-35.0
N=c1n(Cc2ccccc2)c2ccccc2n1CC(O)c1ccccc1 (configuration not stated),-3.58,43.9,-2.9,1.6,0.0606,7.0
CC(C)(C)n1nnnc1C(c1cccs1)N(Cc1ccccc1)Cc1cccnc1 (configuration not stated),-0.329,80.0*,28.1,13.3,1.36,-9.0
COc1ccc(C2/C=C\CN(Cc3ccco3)CC(=O)N2Cc2ccc(F)cc2)cc1 (configuration not stated),·,·,·,·,-0.00262,·
C[C@H]1O[C@H](O[C@H]2[C@H](O)[C@@H](O)[C@@H](O[C@H]3[C@H](O)[C@@H](O)C(O)O[C@@H]3CO)O[C@@H]2CO)[C@H](O)[C@@H](O)[C@@H]1N[C@H]1C=C(CO)[C@@H](O)[C@H](O)[C@H]1O (some centres not stated),·,·,·,·,-0.171,·
COc1nc(-c2ccc(C)cc2)ccc1-c1noc(-c2ccco2)n1,0.976,-8.4,16.4,2.0,0.783,-11.0
CCCCN(CC)S(=O)(=O)c1ccc(C(=O)Nc2nnc(CSC)o2)cc1,0.762,98.5*,9.2,-6.8,-0.45,12.0
Cc1cc(/C=C2\SC(=S)NC2=O)c(C)n1C1CC1,·,·,56.0*,-0.2,·,-11.0
COC(=O)c1ccc(-c2ncc(-c3cccc4ccccc34)o2)cc1,·,·,·,·,3.03*,·
COc1cc2c(cc1NS(=O)(=O)N1CCCCC1)oc1ccccc12,·,·,68.2*,20.6,0.56,-9.0
Cn1cc(NC(=O)c2cc(NC(=O)c3cc(NC=O)cn3C)cn2C)cc1C(=O)NCCC(=N)N,-0.656,-9.2,·,·,0.597,·
CC1CN(Cc2ccc(Cl)cc2Cl)CC(C)O1 (configuration not stated),·,·,5.1,-18.9,-0.377,16.0
Cc1cccc(NS(=O)(=O)c2ccc(C3CCCCC3)cc2)n1,·,·,27.0,-2.5,1.17,8.0
Cc1nc(NS(=O)(=O)c2ccc(Br)cc2)c2c3c(sc2n1)CCC3,·,·,33.1*,-4.5,-0.521,-2.0
CCN1CCN(c2ccc(NC(=O)Cc3ccccc3)cc2)CC1,-4.71*,-4.5,-2.1,-3.8,0.0288,2.0
SMILES,D1 allo mod,Ecoli tolC,PostGolgi ctrl,PostGolgi yeast,DAT uptake mod,E coli WT exp
Cc1ccnc(Nc2nc3ccccc3o2)n1,-4.44*,-6.8,0.6,-7.6,0.0551,7.0
C(=N\c1nc2ccccc2n1Cc1ccccc1)/c1cccs1,-0.371,17.7,2.3,5.2,0.348,34.0
Cc1ccccc1NC(=O)C1CCCN(S(=O)(=O)c2cnc[nH]2)C1 (configuration not stated),0.396,-6.1,60.0*,3.7,0.21,-2.0
CC1(C)Cc2nc3nc(SCC(=O)NCCc4ccccc4)n(-c4ccccc4)c(=O)c3cc2CO1,·,·,5.8,2.4,0.213,-10.0
CCOCCn1c(N(C)Cc2ccccc2)nc2c1c(=O)[nH]c(=O)n2C,·,-0.9,13.4,-4.6,0.199,-7.0
O=C(c1cc2ccccc2o1)N1CCN=C1SCc1cccnc1,-1.81*,-5.9,11.2,-2.5,-0.259,-8.0
CSC(=O)CC(=O)NC(=O)c1ccccc1,-0.174,-6.8,-9.0,4.0,0.429,-15.0
c1ccc2c(c1)oc1c(NCC3CCCO3)ncnc12 (configuration not stated),·,·,8.2,0.5,1.42,-2.0
Cc1ccc(-n2c(SCC(N)=O)nnc2-c2ccccn2)cc1C,1.59,-16.2,6.1,-7.1,-0.529,0.0
